Measurements from ChEMBL document CHEMBL1137938, “Affinity and intrinsic efficacy (IE) of 5'-carbamoyl adenosine analogues for the A1 adenosine receptor--efforts towards the discovery of a chronic ventricular rate control agent for the treatment of atrial fibrillation (AF)” (Bioorg Med Chem Lett, 2004).
Each block holds one molecule with its values, some of them ahead of it.

Key:
[1] = Compound remaining after incubation with 2 mg/mL of human liver microsomes at 37 degrees C for 30 min in a pH 7.4, 0.05 M phosphate buffer; format: ADME, Microsome
Summary of the method: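 Incubation with human liver microsomes at 2 mg/mL, 37 C, 30 min, in 0.05 M phosphate buffer pH 7.4 containing 5 mM MgCl2 and 2 mM NADPH; percentage of parent compound remaining recorded.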

Cavia porcellus [2] = organism: Cavia porcellus; assay: Agonist-induced SH prolongation in guinea pig isolated heart was determined; 0.5-0.51 uM (Partial agonist); format: functional
[3] = Amount of tecadenoson present after 30 min in the liver S-9 assay as determined by mass specanalysis; format: ADME, tissue-based; conditions: human, 0.5 h
[4] = system: Adenosine receptor A1 (Mesocricetus auratus); assay: Stimulation of binding of [35S]GTP uM)
Cavia porcellus [5] = organism: Cavia porcellus; assay: Agonist-induced SH prolongation in guinea pig isolated heart was determined; format: functional
Cavia porcellus [6] = organism: Cavia porcellus; assay: Agonist-induced SH prolongation in guinea pig isolated heart was determined; 3-5 uM (Partial agonist); format: functional
Cavia porcellus [7] = organism: Cavia porcellus; assay: Agonist-induced SH prolongation in guinea pig isolated heart was determined; 3-5 uM (Full agonist); format: functional
Cavia porcellus [8] = organism: Cavia porcellus; assay: Agonist-induced SH prolongation in guinea pig isolated heart was determined; Inactive; format: functional
[9] = Concentration in rat plasma after 5 mg/kg oral gavage for 8 hours; format: ADME, organism-based; parameters: dose 5 mg/kg, route oral
Summary of the method: (§1)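 Rats dosed by oral gavage with parent at 5 mg/kg, or with bis-acetate prodrug at molar equivalents. Parent concentration in plasma followed over time. Cmax and AUC taken from the plasma profile. Oral bioavailability derived from AUC measurements.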

[10] = Maximum concentration in rat plasma after 5 mg/kg oral gavage; format: ADME, organism-based; parameters: dose 5 mg/kg, route oral; summary of the method: as §1
[11] = Bioavailability in rat after 5 mg/kg oral gavage; format: ADME, organism-based; conditions: in vivo, read-out: Bioavailabiility; summary of the method: as §1
[12] = Amount of tecadenoson present after 30 min in the liver S-9 assay as determined by mass specanalysis; trace; format: ADME, tissue-based; conditions: human, 0.5 h
[13] = Plasma half life in rat after 5 mg/kg oral gavage; 6-8 hours; format: ADME, organism-based; parameters: dose 5 mg/kg, route oral
Cavia porcellus [14] = organism: Cavia porcellus; assay: Agonist-induced SH prolongation in guinea pig isolated heart was determined; 0.5-1 uM (Partial agonist); format: functional, organism-based
[15] = Amount of tecadenoson present after 30 min in the liver S-9 assay as determined by mass specanalysis; 1-2; format: ADME, tissue-based; conditions: human, 0.5 h
[16] = Amount of tecadenoson present after 30 min in the liver S-9 assay as determined by mass specanalysis; -0.5 to 1; format: ADME, tissue-based; conditions: human, 0.5 h

remaining at 0.5 h [1]: 41%
EC50 (Cavia porcellus [2]): 0.51 µM
Activity [3]: 0%
[35S]GTPγS binding stimulation (% of CPA) [4]: 84%
SMILES: CCNC(=S)OC[C@H]1OC(n2cnc3c(N[C@@H]4CCOC4)nc(Cl)nc32)[C@H](O)[C@@H]1O (stereo not given in full)

[35S]GTPγS binding stimulation (% of CPA) [4]: 84%
SMILES: CC(C)NC(=S)OC[C@H]1OC(n2cnc3c(N[C@@H]4CCOC4)ncnc32)[C@H](O)[C@@H]1O (stereo not given in full)

EC50 (Cavia porcellus [5]): > 5 µM
[35S]GTPγS binding stimulation (% of CPA) [4]: 49%
SMILES: CCCCNC(=O)OC[C@H]1OC(n2cnc3c(N[C@@H]4CCOC4)ncnc32)[C@H](O)[C@@H]1O (stereo not given in full)

EC50 (Cavia porcellus [6]): 5 µM
[35S]GTPγS binding stimulation (% of CPA) [4]: 77%
SMILES: CNC(=O)OC[C@H]1OC(n2cnc3c(N[C@@H]4CCOC4)nc(Cl)nc32)[C@H](O)[C@@H]1O (stereo not given in full)

[35S]GTPγS binding stimulation (% of CPA) [4]: 91%
SMILES: CC(C)NC(=O)OC[C@H]1OC(n2cnc3c(N[C@@H]4CCOC4)ncnc32)[C@H](O)[C@@H]1O (stereo not given in full)

[35S]GTPγS binding stimulation (% of CPA) [4]: 82%
SMILES: O=C(NC1CC1)OC[C@H]1OC(n2cnc3c(N[C@@H]4CCOC4)ncnc32)[C@H](O)[C@@H]1O (stereo not given in full)

[35S]GTPγS binding stimulation (% of CPA) [4]: 80%
SMILES: CCNC(=O)OC[C@H]1OC(n2cnc3c(N[C@@H]4CCOC4)ncnc32)[C@H](O)[C@@H]1O (stereo not given in full)

[35S]GTPγS binding stimulation (% of CPA) [4]: 80%
SMILES: O=C(NC1CCCCC1)OC[C@H]1OC(n2cnc3c(N[C@@H]4CCOC4)ncnc32)[C@H](O)[C@@H]1O (stereo not given in full)

[35S]GTPγS binding stimulation (% of CPA) [4]: 73%
SMILES: CCCNC(=O)OC[C@H]1OC(n2cnc3c(N[C@@H]4CCOC4)ncnc32)[C@H](O)[C@@H]1O (stereo not given in full)

[35S]GTPγS binding stimulation (% of CPA) [4]: 79%
SMILES: O[C@@H]1[C@@H](COC(=S)NC2CCC2)OC(n2cnc3c(N[C@@H]4CCOC4)ncnc32)[C@@H]1O (stereo not given in full)

[35S]GTPγS binding stimulation (% of CPA) [4]: 48%
SMILES: C=CCNC(=O)OC[C@H]1OC(n2cnc3c(N[C@@H]4CCOC4)ncnc32)[C@H](O)[C@@H]1O (stereo not given in full)

EC50 (Cavia porcellus [7]): 5 µM
[35S]GTPγS binding stimulation (% of CPA) [4]: 77%
SMILES: CCNC(=S)OC[C@H]1OC(n2cnc3c(N[C@@H]4CCOC4)ncnc32)[C@H](O)[C@@H]1O (stereo not given in full)

[35S]GTPγS binding stimulation (% of CPA) [4]: 87%
SMILES: CN(C)C(=O)OC[C@H]1OC(n2cnc3c(N[C@@H]4CCOC4)ncnc32)[C@H](O)[C@@H]1O (stereo not given in full)

EC50 (Cavia porcellus [8]): Not Active
[35S]GTPγS binding stimulation (% of CPA) [4]: 70%
SMILES: CCCCNC(=S)OC[C@H]1OC(n2cnc3c(N[C@@H]4CCOC4)ncnc32)[C@H](O)[C@@H]1O (stereo not given in full)

[35S]GTPγS binding stimulation (% of CPA) [4]: 44%
SMILES: O=C(NCc1ccccc1)OC[C@H]1OC(n2cnc3c(N[C@@H]4CCOC4)ncnc32)[C@H](O)[C@@H]1O (stereo not given in full)

[35S]GTPγS binding stimulation (% of CPA) [4]: 93%
SMILES: O[C@@H]1[C@@H](COC(=S)NCc2ccccc2)OC(n2cnc3c(N[C@@H]4CCOC4)ncnc32)[C@@H]1O (stereo not given in full)

[35S]GTPγS binding stimulation (% of CPA) [4]: 67%
SMILES: O=C(NC1CCC1)OC[C@H]1OC(n2cnc3c(N[C@@H]4CCOC4)ncnc32)[C@H](O)[C@@H]1O (stereo not given in full)

AUC at 8 h [9]: 1340 ng·h/mL
Cmax [10]: 647 ng/mL
SMILES: CNC(=O)OC[C@H]1OC(n2cnc3c(N[C@@H]4CCOC4)ncnc32)[C@H](OC(C)=O)[C@@H]1OC(C)=O (stereo not given in full)

remaining at 0.5 h [1]: 62%
EC50 (Cavia porcellus [2]): 0.51 µM
Activity [3]: 0%
[35S]GTPγS binding stimulation (% of CPA) [4]: 77%
SMILES: CNC(=S)OC[C@H]1OC(n2cnc3c(N[C@@H]4CCOC4)nc(Cl)nc32)[C@H](O)[C@@H]1O (stereo not given in full)

[35S]GTPγS binding stimulation (% of CPA) [4]: 82%
SMILES: O[C@@H]1[C@@H](COC(=S)NC2CCCCC2)OC(n2cnc3c(N[C@@H]4CCOC4)ncnc32)[C@@H]1O (stereo not given in full)

EC50 (Cavia porcellus [6]): 5 µM
SMILES: O=C(NC1CCCC1)OC[C@H]1OC(n2cnc3c(N[C@@H]4CCOC4)ncnc32)[C@H](O)[C@@H]1O (stereo not given in full)

EC50 (Cavia porcellus [7]): 5 µM
[35S]GTPγS binding stimulation (% of CPA) [4]: 95%
SMILES: O[C@@H]1[C@@H](COC(=S)NC2CCCC2)OC(n2cnc3c(N[C@@H]4CCOC4)ncnc32)[C@@H]1O (stereo not given in full)

[35S]GTPγS binding stimulation (% of CPA) [4]: 78%
SMILES: C=CCNC(=S)OC[C@H]1OC(n2cnc3c(N[C@@H]4CCOC4)ncnc32)[C@H](O)[C@@H]1O (stereo not given in full)

EC50 (Cavia porcellus [6]): 5 µM
[35S]GTPγS binding stimulation (% of CPA) [4]: 69%
SMILES: O=C(NC1CCCC1)OC[C@H]1OC(n2cnc3c(N[C@@H]4CCOC4)nc(Cl)nc32)[C@H](O)[C@@H]1O (stereo not given in full)

[35S]GTPγS binding stimulation (% of CPA) [4]: 85%
SMILES: CN(C)C(=S)OC[C@H]1OC(n2cnc3c(N[C@@H]4CCOC4)ncnc32)[C@H](O)[C@@H]1O (stereo not given in full)

[35S]GTPγS binding stimulation (% of CPA) [4]: 82%
SMILES: O[C@@H]1[C@@H](COC(=S)NC2CC2)OC(n2cnc3c(N[C@@H]4CCOC4)ncnc32)[C@@H]1O (stereo not given in full)

AUC at 8 h [9]: 698 ng·h/mL
remaining at 0.5 h [1]: ~100%
bioavailability [11]: 9%
Cmax [10]: 305 ng/mL
EC50 (Cavia porcellus [6]): 5 µM
Activity [12]: Partially active
half-life [13]: 8 h
SMILES: CNC(=O)OC[C@H]1OC(n2cnc3c(N[C@@H]4CCOC4)ncnc32)[C@H](O)[C@@H]1O (stereo not given in full)

remaining at 0.5 h [1]: 98%
EC50 (Cavia porcellus [14]): 1 µM
Activity [15]: 2%
[35S]GTPγS binding stimulation (% of CPA) [4]: 89%
SMILES: CCCNC(=S)OC[C@H]1OC(n2cnc3c(N[C@@H]4CCOC4)ncnc32)[C@H](O)[C@@H]1O (stereo not given in full)

remaining at 0.5 h [1]: 99%
EC50 (Cavia porcellus [2]): 0.51 µM
Activity [16]: 1%
[35S]GTPγS binding stimulation (% of CPA) [4]: 77%
SMILES: CNC(=S)OC[C@H]1OC(n2cnc3c(N[C@@H]4CCOC4)ncnc32)[C@H](O)[C@@H]1O (stereo not given in full)

EC50 (Cavia porcellus [6]): < 0.5 µM
SMILES: OC[C@H]1O[C@@H](n2cnc3c(N[C@@H]4CCOC4)ncnc32)[C@H](O)[C@@H]1O [TECADENOSON]
